System: MS2 coat protein
Experiment: apparent Kd, MS2 coat protein; higher = weaker binding; RNA-MaP array; FMN 200 µM where present
Summary of the method: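 Designs were transcribed by stalled E. coli RNA polymerase on Illumina sequencing-chip clusters. They were titrated with SNAP-549-labelled MS2 coat protein from 0.7 or 1.5 nM, doubling to 3 µM, in 100 mM Tris-HCl pH 7.5, 80 mM KCl, 4 mM MgCl2, BSA, DTT, yeast tRNA and Tween-20, without and then with constant ligand. The apparent Kd is the median of filtered per-cluster fits after normalisation of green signal to red-channel RNA signal and control-cluster median Fmax.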

[1] = designed as: ON switch for flavin mononucleotide, no ligand
[2] = ligand present: flavin mononucleotide, designed as: ON switch for flavin mononucleotide
[3] = designed as: OFF switch for flavin mononucleotide, no ligand
[4] = ligand present: flavin mononucleotide, designed as: OFF switch for flavin mononucleotide

Sequence	apparent Kd [1]	apparent Kd [2]	apparent Kd [3]	apparent Kd [4]
AACAUACUGUACAUGAGGAUCACCCAUGUUCGGGCACUGUACAGAAGGCACGGGCAAAUGCGAGGUGAGGAUAUGUAGUUAGUG	122 nM	49.8 nM		
UCGAGUGGUUAGGAUAUCAUUGGUGCAUAUCAUUGAGAAGGAACUACAUGAGGAUCACCCAUGUGGCAGUGAUA			28.2 nM	126 nM
AAGUCUGGACGAGGAUAUCAGUUGUAUCUAGAAUCAACAUGAGGAUCACCCAUGUUGCAAUAGGGUGAGAAGGCGUUUGGGCAA	81.8 nM	18.1 nM		
ACCUUACUGGUCAGGAUAUACAGUCUUUGGUGUGUGUAGAAGGGACAUGAGGAUCACCCAUGUAGGUUGCAGCA			70 nM	62.7 nM
GGUGUCGUAUGAGGAUAUGGUCAGCUUUGCUGACCAGAAGGCAUGUCAAUAGACAUGAGGAUCACCCAUGUAGUAAAGACACCA	441 nM	43.4 nM		
CACGUCUGGAAACGGAGCGGCCAACAUGAGGAUCACCCAUGUGAGGAUAUGCCUACUAAAAGUAGGCAGAAGGCGCAAUUGGCA			31.2 nM	44.7 nM
UUUUAACAUGAGGAUCACCCAUGUGAGGAUAUCGAAAUUUAUAUUAAUAUUUAUUAUUCGAGAAGGCACAUUUU			152 nM	167 nM
AUCAGCUCGUCAGGAUAUACGUCACGGCGUCAGCAGUGUGGUAAGAUCACAUGAGGAUCACCCAUGUAGAAGGGACGAGCUGAU			19.5 nM	226 nM
GACGAGGGAGGAUAUGCACGAGGGAUAUCUGACAUGCCUAUACAUGAGGAUCACCCAUGUAGAAGGCCCAGAUA			10.6 nM	13.1 nM
GGUUGUCAUCGUCAUCCUUUCGGUACAUGAGGAUCACCCAUGUAGGAUAUGCUGCGUUCGAUGUGGCAGAAGGGCGUGUGUGUU			22.1 nM	40.5 nM
AAUUCACAUGAGGAUCACCCAUGUCAGGAUAUGGUUUCACUUUUUUCUUUUCUUGAUUCCAGAAGGGACAGCUA			77.3 nM	68.5 nM
CCGUUGGGCUAGAAGGCUCCGGGAGGACCGCGGAGAGGAUAUAGCACAUGAGGAUCACCCAUGUGGUAUGACCUUAUGUAUUCA			33.6 nM	65.1 nM
AUUAUAUAGUCAGGAUAUAGAAUAUUAUUUUAACAUGAGGAUCACCCAUGUAACCUUAUGUGUAGCUAGAAGGGACAUUUAUUA			85.5 nM	131 nM
GGAUAGGACAGAGGAUAUACGUGCUAGAGAUACUAGCAAAGUUUCCUCACAUGAGGAUCACCCAUGUAGAAGGCUGUCCUAUCG			21.8 nM	505 nM
CCUUUUGUAUAAGGAUAUGUAACAAGGCGUAGGUGGGUAGGACUUGCGCUUACAGAAGGUAUACAUGAGGAUCACCCAUGUCGA			32.4 nM	240 nM
UAUACACAUGAGGAUCACCCAUGUGAGGAUAUGCGUACGUUGUCCGUAGGCGACGUGCGCAGAAGGCGCAAGGU			72.7 nM	104 nM
AACACGAGAGGUGUUGUCUAAUCACAUGAGGAUCACCCAUGUAAGGAUAUCGCGGCUAUCGGCAUCGAGAAGGUACAGGGAGCA			17.8 nM	38.2 nM
ACCAAUGCAGGAUAUACAUGAGGAUCACCCAUGUAUAACCUACAUAGGUGAUCAUCAUGUAGAAGGGCAUUGGA			14.6 nM	15.1 nM
CCAUGGUGGGCAGGAUAUCGUCCAGCUUGCGGACGAGAAGGGCCAGAACAUGAGGAUCACCCAUGUGAAAGGCGGGUUGUCCAA			21.6 nM	103 nM
UUAACUCAUGUAGGAUAUGCAUGGCGAAGCUACGCAGAAGGACAUGAGGAUCACCCAUGUUCUAGCGUCUGAGUACAGAUGCAA			43.4 nM	290 nM
GGUGCGAUGUAGAAGGCAGAUCUGAUUCAGAUCUGAGGAUAUACAUGAGGAUCACCCAUGUAAAGGCACCGCACGAGAGUGCAA			7.12 nM	11.3 nM
UUUGCAUUCCGAGGAUAUUCAUUUAAUGACUUCACAUGAGGAUCACCCAUGUGGCGAUAGCGCCGGGAGAAGGCGGUUUGCUUU	23.1 nM	25.7 nM		
UGGUCAUGAUCAGGAUAUUAACAUGGGCUACAUUAAGAAGGGAUAGUGAGAUACGAACAUGAGGAUCACCCAUGUUGUGUUGUU	26.8 nM	21.2 nM		
UGGACGGGAGGAUAUACAUGAGGAUCACCCAUGUAAAAUUGUAUAAUAUAUAGUUCGUGUAGAAGGUUUGUUUU			49.6 nM	44.7 nM
AAGACUAGAGGAUAUACAUGAGGAUCACCCAUGUAACUGUCAGGUGACUGACGGAAAAGUAGAAGGCUAGUCAA			16.6 nM	20 nM
AAUUGACACGUAGGAUAUCGAACUAUAUUAACACGAGAAGGACGUACAUGAGGAUCACCCAUGUUUAAUGGAGUAGAUAAGUUG			144 nM	283 nM
CACGUCAGGAAACGGAGCGGCCAACAUGAGGAUCACCCAUGUGAGGAUAUGCCUACUAAAAGUAGGCAGAAGGCGCAAUUGGCA			29.1 nM	39.9 nM
GGUCCACAUGAGGAUCACCCAUGUUAGGAUAUCUCCUGCCUCCUAAAUGGAAGCAGACAGAGAAGGAACAUCAA			21.9 nM	84.4 nM

Sequence	apparent Kd [1]	apparent Kd [2]	apparent Kd [3]	apparent Kd [4]
AGCACGAAAGUGCAACGAUGUACGAGAAGGACAUGAGGAUCACCCAUGUCGCUGUAACAGCACAUGUAGGAUAUCGUACAUCGA			12.9 nM	15.2 nM
GGAAAUCAUGUAGGAUAUGCAUGGCGACGCUACGCAGAAGGACAUGAGGAUCACCCAUGUUAUAGCGUCCGAGAAAGGAUGCAA			34.5 nM	53.4 nM
UUACUCAUGUAAGGAUAUGCAGCCGAAACGGCUGCAGAAGGUACUAUAAUACAUGAGGAUCACCCAUGUCUUUUUAAUUUAGAC	51.2 nM	78 nM		
GGAGCUCUCAUUAACAUGAGGAUCACCCAUGUCAAAAGACAUGAGGAUAUGGAUCCUAAUUGGAUCCAGAAGGCAUGGAGCUCC	1070 nM	54.3 nM		
AUACAUGAGGAUCACCCAUGUUACAUGGUCUUGAUAUUACGUAGAAGGAUGAUAUUAUUAUUAGCAUAGGAUAUACAAUUUGUA			57.5 nM	44 nM
GUAUUUAUAUAAGGAUAUAAGUCUAGGACAUGAGGAUCACCCAUGUGUGUCUUAGAAGGUAUAUGGGUAAUACUGUUACAGUAA	226 nM	112 nM		
AGUGGUUACACAGGAUAUCCUCGUUAUUAACUAGGAGAAGGGUGGACACCACACAUGAGGAUCACCCAUGUACCACGAUAAAGA	209 nM	42.4 nM		
AGAGAUGACGAAGGAUAUGGAUACAUGAGGAUCACCCAUGUUUAUAUAGUGAAAUUGAUUGAAUUCCAGAAGGUCGAAUAAAAG			46.7 nM	36.9 nM
GAAAGGUCAGGAUAUACGUUAUGCUAGUGCUCGUACUAUAAGUAGAAGGGACAUGAGGAUCACCCAUGUGAUAA			54.8 nM	79.4 nM
AAUUAACAUGAGGAUCACCCAUGUGAGGAUAUGGUAUUAUUUGGACAGUUAUGAUAUACCAGAAGGCACAAAUA			32.6 nM	45.9 nM
UGAUAGGACAGAGGAUAUACGUAUAAAUAUCCUCACAUGAGGAUCACCCAUGUAGAAGGCUGUCCUAUCUAAGUCGGAAACGAC			15.6 nM	317 nM
CUAUUUUUACAGAAGGUUUAAUACUAUGUAUGAGAAGGAUAUGUAACAUGAGGAUCACCCAUGUUUUAUUUAUAUGAGGUUCGU			13.4 nM	11.4 nM
AAUAACAGAGGAUAUACUGUUUUAUGUGUUUGUUAUUUUAAACAUGAGGAUCACCCAUGUAGAAGGCUGAAUAA			22.5 nM	21.7 nM
GACCAGGCAGGAUAUACAUGAGGAUCACCCAUGUGUCUGCGUUGGGCACGUGAACACGGUAGAAGGGCCUUGAC			12.2 nM	22.9 nM
AUAAUGCGAGGAUAUACAUGAGGAUCACCCAUGUAAUUCAAUCGGAGAGCCACAUUACGUAGAAGGUGCAUUAA			17 nM	23 nM
UUUAUUUAGGCAGGAUAUACAUGUAUAUAUAUUUCUUUAUAUCUUAUUACAUGAGGAUCACCCAUGUAGAAGGGCCUUCUUAUA			26.7 nM	30.6 nM
GUGGUGGGUUGAGGAUAUUGGUUGUCGUUGUCCCACAUGAGGAUCACCCAUGUGGGUUGUGGUUUUGAGAAGGUUGGUUGCUGG	18.1 nM	15.9 nM		
AGCUCGCGAAGAGGAUAUACAGCGGCGACCUAUCAUGACGAGCGGGUUACAUGAGGAUCACCCAUGUAGAAGGCUUCCCGACUC			26.6 nM	73.9 nM
UGGUACUAGGGAGGAUAUGGGAAGAUACAUGAGGAUCACCCAUGUUUAAGAAUACCGAGAGGCAACUAGAAGGCCCUAGUACCU	192 nM	13.3 nM		
UUAUGCUGAGAGAAGGUUCAAACUACAUAUUGCACACAUGAGGAUCACCCAUGUUGGUGAAUAAGAAAGGAUAUUUUACUGUAU			20.1 nM	16.9 nM
UGUCGGAGCAGAGGAUAUUACAUGAGGAUCACCCAUGUAUGAACCAAUAGCUGGAAACAGCAAUGUAAGAAGGCAGCUCCGACA			5.11 nM	8.82 nM
UUCUCGAUGUAGAAGGCCGCGUCCGGCUCACGCGGAGGAUAUACAUGAGGAUCACCCAUGUGUCUGUGGCUUAUAAGGUACGGA			98.8 nM	67.7 nM
GUAGCAUACCAAGGAUAUUCAUAUAAUAAGUAAACAUGAGGAUCACCCAUGUAGCGAGAGCCUUGGGAGAAGGUGGAAUGCUAC	58.7 nM	46.7 nM		
CAGUACUGAGGAUAUACAUGAGGAUCACCCAUGUGUUCCAGCUAGGAAACUAGCAAAUGUAGAAGGCAGUACUG			212 nM	317 nM
AGUUGGCGAGGAUAUACAUGAGGAUCACCCAUGUGAAGAAGAAUAGUGAGGAAGAAAAGUAGAAGGCGCUGACA			47 nM	260 nM
UUUGCAUUCCGAGGAUAUUCAUAUAAUAAAUAAACAUGAGGAUCACCCAUGUGGCGAAAGCCUAGGGAGAAGGCGGUAUGCUUU	155 nM	26.8 nM		
GAGCGAAAGCUCAAUGUCGAUAGCAGAAGGACGUGAAAACAUGAAAACACAUGAGGAUCACCCAUGUAGGAUAUGCUAUCGACU			11.2 nM	27.6 nM

From the EternaBench riboswitch data
